Measurements published in ChEMBL document CHEMBL3352454, “From mixed sigma-2 receptor/P-glycoprotein targeting agents to selective P-glycoprotein modulators: small structural changes address the mechanism of interaction at the efflux pump” (Eur J Med Chem, 2015).
Calls of active or inactive are those of the source. The calls are words filed in the database; no cut-off is given here.

Tests used:
[1] = Inhibition of P-glycoprotein (unknown origin) expressed in MDCK cells assessed as reduction of calcein-AM transport after 30 mins by fluorescence assay; format: cell-based, Homo sapiens
In short: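 Confluent MDCK-MDR1 monolayers (50,000 cells/well, overnight) preincubated with compound (0.1–100 µM in medium) 30 min at 37 °C, then Calcein-AM added (2.5 µM final) for 30 min. Washed three times with ice-cold PBS; calcein fluorescence read at ex 485/em 535 nm versus untreated basal. EC50 from fit of % fluorescence increase versus log dose.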

[2] = target: Sigma non-opioid intracellular receptor 1 (Cavia porcellus) (UniProt Q60492); experiment: Displacement of [3H]-(+)-pentazocine from guinea pig brain sigma1 receptor at […] by scintillation counting analysis
Sigma non-opioid intracellular receptor 1 (Cavia porcellus), sequence (Q60492 whole entry): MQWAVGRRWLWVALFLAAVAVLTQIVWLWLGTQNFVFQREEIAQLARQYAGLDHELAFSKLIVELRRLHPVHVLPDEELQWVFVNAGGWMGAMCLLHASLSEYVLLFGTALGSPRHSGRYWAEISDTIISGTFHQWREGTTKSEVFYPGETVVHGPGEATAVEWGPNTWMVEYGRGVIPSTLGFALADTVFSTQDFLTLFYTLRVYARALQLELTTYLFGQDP

[3] = Displacement of [3H]DTG from rat liver sigma2 receptor by scintillation counting analysis in presence of pentazocine
MDCK = experiment: Inhibition of P-glycoprotein (unknown origin) expressed in MDCK cells assessed as ATP depletion at 100 uM by bioluminescence ATP assay; format: cell-based; conditions: Homo sapiens
In short: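 MDCK-MDR1 cells (human MDR1-transfected) plated, incubated overnight at 37 °C, 5% CO2, then exposed to test compound in complete medium for 2 h at 37 °C. Cells lysed; ATP measured by firefly luciferase/D-luciferin luminescence after 10 min dark adaptation. Percentage ATP depletion reported at 100 μM.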

[4] = target: Sigma non-opioid intracellular receptor 1 (Cavia porcellus, UniProt Q60492); experiment: Displacement of [3H]-(+)-pentazocine from guinea pig brain sigma1 receptor by scintillation counting analysis
Sigma non-opioid intracellular receptor 1, sequence (Q60492 whole entry): as above

[5] = Displacement of [3H]DTG from rat liver sigma2 receptor at 10^-11 M by scintillation counting analysis in presence of pentazocine

COc1cccc2c1CCCC2CCCN1CCC2(CC1)OCc1ccccc12 (stereo unspecified)
EC50 [1]: 2680 nM | inhibition [2]: 76% | Ki [3]: 40.6 nM

COc1cc2c(cc1OC)CN(CCCCc1cn(-c3ccc(F)cc3)c3ccccc13)CC2
inhibition (MDCK): inactive | EC50 [1]: 210 nM | Ki [4]: 1390 nM | Ki [3]: 5.34 nM

COc1cc2c(cc1OC)CN(CCCC(=O)n1c3ccccc3c3ccccc31)CC2
inhibition (MDCK): Active | EC50 [1]: 820 nM | Ki [4]: > 5000 nM | Ki [3]: > 10000 nM

COc1cc2c(cc1OC)CN(C(=O)CCC1CCCc3c(OC)cccc31)CC2 (stereo unspecified)
inhibition (MDCK): Active | EC50 [1]: 2900 nM | Ki [4]: > 5000 nM | Ki [3]: > 10000 nM

COc1cc2c(cc1OC)CN(CC(=O)NCc1cn(-c3ccc(F)cc3)c3ccccc13)CC2
EC50 [1]: 920 nM | Ki [4]: > 5000 nM | Ki [3]: 1620 nM

COc1cccc2c1CCCC2CCC(=O)N1CCC(c2ccc(F)cc2)CC1 (stereo unspecified)
EC50 [1]: 26000 nM | Ki [4]: 2930 nM | Ki [3]: 6520 nM

COc1cc2c(cc1OC)CN(CC(=O)NC1CCCc3c(OC)cccc31)CC2 (racemic)
EC50 [1]: 10000 nM | Ki [4]: > 5000 nM | Ki [3]: 1800 nM

COc1cc2c(cc1OC)CN(CCCC1CCCc3c(OC)cccc31)CC2 (stereo unspecified)
inhibition (MDCK): Active | EC50 [1]: 1150 nM | inhibition [5]: 96%

COc1cccc2c1CCCC2CCC(=O)N1CCC2(CC1)OCc1ccccc12 (stereo unspecified)
EC50 [1]: 5420 nM | Ki [4]: 260 nM | Ki [3]: 3210 nM

COc1cc2c(cc1OC)CN(C(=O)CCCc1cn(-c3ccc(F)cc3)c3ccccc13)CC2
inhibition (MDCK): Active | EC50 [1]: 2250 nM | Ki [4]: > 5000 nM | Ki [3]: > 10000 nM

COc1cccc2c1CCCC2CCCN1CCC(C2CCCCC2)CC1 (stereo unspecified)
EC50 [1]: 1920 nM | Ki [3]: 18.8 nM

COc1cc2c(cc1OC)C(=O)N(CCCCn1c3ccccc3c3ccccc31)CC2
inhibition (MDCK): 30% | EC50 [1]: 1910 nM | Ki [4]: > 5000 nM | Ki [3]: > 10000 nM

COc1cc2c(cc1OC)CN(CCCCn1c3ccccc3c3ccccc31)CC2
inhibition (MDCK): Active | EC50 [1]: 420 nM | Ki [4]: 2190 nM | Ki [3]: 0.04 nM

COc1cc2c(cc1OC)CN(CC(=O)N[C@@H]1CCCc3c(OC)cccc31)CC2
EC50 [1]: 9600 nM | Ki [4]: > 5000 nM | Ki [3]: 1950 nM

COc1cc2c(cc1OC)CN(CC/C=C1\CCCc3c(OC)cccc31)CC2
EC50 [1]: 820 nM

COc1cccc2c1CCCC2CCCN1CCC(c2ccc(F)cc2)CC1 (stereo unspecified)
EC50 [1]: 1980 nM | inhibition [2]: 80% | Ki [3]: 22.6 nM

COc1cc2c(cc1OC)C(=O)N(CCCCc1cn(-c3ccc(F)cc3)c3ccccc13)CC2
inhibition (MDCK): inactive | EC50 [1]: 2340 nM | Ki [4]: > 5000 nM | Ki [3]: > 10000 nM

COc1cc2c(cc1OC)CN(CC(=O)N[C@H]1CCCc3c(OC)cccc31)CC2
EC50 [1]: 10000 nM | Ki [4]: > 5000 nM | Ki [3]: 1760 nM

COc1cccc2c1CCCC2CCC(=O)N1CCC(C2CCCCC2)CC1 (stereo unspecified)
EC50 [1]: 30900 nM | Ki [4]: > 5000 nM | Ki [3]: > 10000 nM
